# Measured values as given in ChEMBL document CHEMBL1144994, “Metal coordination-based inhibitors of adenylyl cyclase: novel potent P-site antagonists” (J Med Chem, 2003).
# Target: Adenylate cyclase type 5 (Homo sapiens, UniProt O95622)
# Test: Inhibitory activity against recombinant human adenylate cyclase 5 expressed in HEK293 cells.
# Format: cell-based
# How it was run: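 Membranes from HEK293 cells expressing human type V AC (1.4 µg/mL protein), stimulated with 25 nM activated recombinant GsR. Buffer: 60 mM HEPES pH 8.0, 0.6 mM EDTA, 0.01% BSA, 1 mM ATP, 2 mM IBMX, 2 mM MgCl₂. Reaction 30 min at 30 °C. cAMP product quantified by flash plate. Inhibition calculated against compound-free controls.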
# Sequence of Adenylate cyclase type 5 (O95622 whole entry): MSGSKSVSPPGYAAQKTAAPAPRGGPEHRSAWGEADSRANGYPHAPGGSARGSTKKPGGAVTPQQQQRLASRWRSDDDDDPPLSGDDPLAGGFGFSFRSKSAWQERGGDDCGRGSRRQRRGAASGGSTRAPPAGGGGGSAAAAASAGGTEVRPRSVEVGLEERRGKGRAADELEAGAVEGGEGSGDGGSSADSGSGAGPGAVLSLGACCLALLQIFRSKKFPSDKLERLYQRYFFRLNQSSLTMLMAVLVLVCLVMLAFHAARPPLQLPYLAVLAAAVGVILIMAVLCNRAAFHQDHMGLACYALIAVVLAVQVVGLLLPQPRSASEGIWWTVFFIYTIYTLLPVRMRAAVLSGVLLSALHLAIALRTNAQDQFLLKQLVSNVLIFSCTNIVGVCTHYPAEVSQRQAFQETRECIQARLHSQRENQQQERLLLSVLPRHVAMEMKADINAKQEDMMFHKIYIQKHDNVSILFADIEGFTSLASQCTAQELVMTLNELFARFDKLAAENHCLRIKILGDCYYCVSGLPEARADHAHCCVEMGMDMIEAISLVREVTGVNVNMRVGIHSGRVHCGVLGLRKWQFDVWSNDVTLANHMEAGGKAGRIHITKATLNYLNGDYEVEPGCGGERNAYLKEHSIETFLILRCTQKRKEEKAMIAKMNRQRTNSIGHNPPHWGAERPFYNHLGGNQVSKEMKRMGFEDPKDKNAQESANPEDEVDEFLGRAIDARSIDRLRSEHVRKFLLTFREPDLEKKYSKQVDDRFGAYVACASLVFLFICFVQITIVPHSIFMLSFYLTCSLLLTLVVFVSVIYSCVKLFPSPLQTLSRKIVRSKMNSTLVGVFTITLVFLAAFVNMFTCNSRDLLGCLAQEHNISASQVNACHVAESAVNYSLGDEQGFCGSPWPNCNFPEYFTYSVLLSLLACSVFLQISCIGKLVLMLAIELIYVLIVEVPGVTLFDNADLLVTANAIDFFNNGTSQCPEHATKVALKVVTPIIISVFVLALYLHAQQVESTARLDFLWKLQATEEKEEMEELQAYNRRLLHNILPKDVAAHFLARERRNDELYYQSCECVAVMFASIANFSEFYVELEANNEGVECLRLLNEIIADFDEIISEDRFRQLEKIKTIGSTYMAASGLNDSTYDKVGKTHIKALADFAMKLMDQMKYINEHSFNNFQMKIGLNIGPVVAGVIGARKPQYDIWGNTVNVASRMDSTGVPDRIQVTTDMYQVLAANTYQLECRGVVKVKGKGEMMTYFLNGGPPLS
row,SMILES,IC50
1,Nc1ncnc2c1ncn2[C@H]1CC[C@H](CC(=O)O)C1,> 100 µM
2,Nc1ncnc2c1ncn2[C@H]1CC[C@@H](CC(=O)O)C1,> 200 µM
3,Nc1ncnc2c1ncn2[C@@H]1C=C[C@@H](CC(=O)NO)C1,4.3 µM
4,Nc1ncnc2c1ncn2[C@H]1CC[C@H](OCC(=O)NO)C1,10.8 µM
5,Nc1ncnc2c1ncn2[C@H]1C=C[C@H](OCC(=O)NO)C1,13.6 µM
6,Nc1ncnc2c1ncn2[C@@H]1CC[C@H](CC(=O)NO)C1,55 µM
7,Nc1ncnc2c1ncn2[C@@H]1CC[C@@H](CC(=O)O)C1,28.8 µM
8,Nc1ncnc2c1ncn2[C@H]1C=C[C@@H](CC(=O)O)C1,> 200 µM
9,Nc1ncnc2c1ncn2[C@@H]1CC[C@H](C(=O)NO)C1,> 70 µM
10,Nc1ncnc2c1ncn2[C@H]1C=C[C@@H](C(=O)NO)C1,188 µM
11,Nc1ncnc2c1ncn2[C@@H]1CC[C@H](CC(=O)O)C1,> 200 µM
12,Nc1ncnc2c1ncn2[C@H]1C=C[C@H](CC(=O)O)C1,8.2 µM
13,Nc1ncnc2c1ncn2[C@@H]1C=C[C@H](CC(=O)NO)C1,2.6 µM
14,"Nc1ncnc2c1ncn2[C@H]1CC[C@H](C(=O)NO)C1 (single isomer, unassigned)",0.2 µM

# More lines, now with the values ahead:
row,IC50,SMILES
1,4.6 µM,Nc1ncnc2c1ncn2[C@H]1CC[C@@H](C(=O)NO)C1
2,73.2 µM,Nc1ncnc2c1ncn2[C@@H]1C=C[C@H](CC(=O)O)C1
3,16.3 µM,Nc1ncnc2c1ncn2[C@H]1C=C[C@@H](CC(=O)NO)C1
4,> 200 µM,Nc1ncnc2c1ncn2[C@@H]1C=C[C@@H](CC(=O)O)C1
5,100 µM,Nc1ncnc2c1ncn2[C@@H]1C=C[C@@H](C(=O)NO)C1
6,25.1 µM,Nc1ncnc2c1ncn2[C@H]1CC[C@@H](CC(=O)NO)C1
7,9.4 µM,Nc1ncnc2c1ncn2[C@H]1CC[C@H](CC(=O)NO)C1
8,0.6 µM,Nc1ncnc2c1ncn2[C@@H]1CC[C@@H](CC(=O)NO)C1
9,0.4 µM,Nc1ncnc2c1ncn2[C@H]1C=C[C@H](CC(=O)NO)C1
10,4.9 µM,Nc1ncnc2c1ncn2[C@H]1C=C[C@H](C(=O)NO)C1
11,> 200 µM,Nc1ncnc2c1ncn2[C@@H]1C=C[C@H](C(=O)NO)C1
12,78 µM,"Nc1ncnc2c1ncn2[C@@H]1CC[C@@H](C(=O)NO)C1 (single isomer, unassigned)"
